Screens: PubChem, several laboratories
Casp6 inh: inhibitors of human caspase-6. P55212. purified caspase-6, Z-VEID-R110 cleavage fluorescence. inhibition, % at 12.5 µM. 350,000 compounds, 0.53% hits. AID 686996;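 active means mean inhibition across replicates at least about 35%, with every replicate also reaching that limit, limit read from the data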
Target sequence (P55212 24-179 limits assumed): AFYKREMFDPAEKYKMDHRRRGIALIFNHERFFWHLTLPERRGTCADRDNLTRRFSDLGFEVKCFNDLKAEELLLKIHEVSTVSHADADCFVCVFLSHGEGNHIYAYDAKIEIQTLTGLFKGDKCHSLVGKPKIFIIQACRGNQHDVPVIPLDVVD
Target sequence (P55212 194-293 limits assumed): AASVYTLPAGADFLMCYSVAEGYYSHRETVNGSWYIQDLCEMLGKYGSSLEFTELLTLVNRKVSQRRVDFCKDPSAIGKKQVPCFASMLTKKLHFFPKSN
T cell HTS: modulates CD8 T cell binding to vesicles. 2C CD8+ T cell-vesicle binding, flow cytometry; stronger effect = lower value. response (vesicle binding), % at 7 µM. 330,000 compounds, 0.068% hits. AID 2052;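 active means response, share of CD8 T cells binding vesicles, and their 90th percentile fluorescence all below set limits, cut at about 80% in these data, passing the limit was not always enough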;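 further: values below 100% mean blocked vesicle binding to the CD8+ T cells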
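Incubation: binding step 1.5 h, 37 °C, antibody labelling 20 min, ice; system: murine 2C transgenic CD8+ T lymphocytes; technique: cytometric PE anti-B7-1 and Alexa647 anti-CD8 signals after 1% paraformaldehyde fixation; also added: QL9-charged Drosophila Ld/ICAM-1/B7-1 vesicles; control set: naked versus QL9-loaded vesicles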
Myeloid diff MLP: myeloid differentiation induction. ER-HoxA9 myeloid progenitors, lysozyme-GFP differentiation, flow cytometry. calls only at 10 µM. 360,000 compounds, 1% hits;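 active means normalized GFP-positive differentiation at or above the plate's own cutoff, the solvent-only control mean plus 3 SD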;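 further: cells exposed to compound for four days before flow analysis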
Vif imaging: blocks HIV Vif function. 340,000 compounds, 0.35% hits. HEK293T cells, Vif self-association by quenched fluorescence, imaging, 24 h. AID 602346. inhibition, % at 7.49 µM; in the data active means inhibition above about 50%, passing the limit was not always enough
Numbers stand for hits. Shown are actives, neighbours in structure and some others; about 1.4% of the full set was active somewhere.

For NC(=O)CC(NC(=O)Cc1ccc(Cl)cc1)c1ccc(NC2CCCC2)c([N+](=O)[O-])c1 (configuration not stated) the results were Casp6 inh inactive, T cell HTS inactive and Myeloid diff MLP inactive.
For Cc1cc(C)cc(-n2cccc2/C=C2/C(=N)N3C(=NC2=O)SN=C3S(C)(=O)=O)c1 the results were Casp6 inh 37.4, T cell HTS inactive, Myeloid diff MLP inactive and Vif imaging inactive.
`CC(C)CNC(=O)NC1(C(F)(F)F)Oc2ccccc2O1` gave Casp6 inh inactive, T cell HTS inactive, Myeloid diff MLP inactive and Vif imaging inactive.
`COC(=O)C[C@H]1CC[C@@H](NC(=O)Nc2ccc3c(c2)OCO3)[C@@H](CO)O1` gave Casp6 inh inactive and Myeloid diff MLP inactive.
`COc1ccc(-c2cc(=O)oc3c(C)c(OC(C)C(=O)Nc4ccc(CN5CCOCC5)cc4)ccc23)cc1` (configuration not stated) gave Casp6 inh inactive, T cell HTS inactive, Myeloid diff MLP active and Vif imaging inactive.
`Cc1onc(-c2ccccc2)c1-c1csc(N/N=C/c2ccccc2Cl)n1` gave Casp6 inh inactive, T cell HTS inactive, Myeloid diff MLP inactive and Vif imaging inactive.
Screening C[C@H]1CN([C@@H](C)CO)C(=O)Cc2cc(NC(=O)C3CC3)ccc2O[C@H]1CN(C)C(=O)Nc1ccc2c(c1)OCO2 returned Casp6 inh inactive.
For CC(C)CN(C(=O)c1cccc(F)c1)c1c(N)n(CC(C)C)c(=O)[nH]c1=O the results were Casp6 inh inactive, T cell HTS inactive, Myeloid diff MLP inactive and Vif imaging inactive.
`CS(=O)(=O)N1[C@@H]2Cn3c(ccc(C4=CCCC4)c3=O)[C@H]1[C@@H](C(=O)N1CCCCC1)[C@@H]2CO` gave Casp6 inh inactive.
Screening C[C@H](CO)N1C[C@H](C)[C@H](CN(C)C(=O)Nc2cccc3ccccc23)Oc2ccc(NC(=O)Nc3ccc4c(c3)OCO4)cc2C1=O returned Casp6 inh inactive.
Screening CC(=O)Nc1sc2c(c1-c1nc3ccccc3s1)CN(C(C)C)CC2 returned Casp6 inh inactive, T cell HTS inactive, Myeloid diff MLP inconclusive and Vif imaging inactive.
`CCCCc1ccc(NC(=O)c2ccc(NS(C)(=O)=O)cc2)cc1` gave Casp6 inh inactive, T cell HTS inactive, Myeloid diff MLP active and Vif imaging inactive.
For CCC(=O)c1ccc(OCC(=O)OCC(=O)c2cc(C)n(C)c2C)cc1 the results were Casp6 inh 36, T cell HTS inactive, Myeloid diff MLP inactive and Vif imaging inconclusive.
Screening CC(C)C(c1nnnn1Cc1ccc2c(c1)OCO2)N1CCN(C)CC1 (configuration not stated) returned T cell HTS inactive, Myeloid diff MLP inactive and Vif imaging 66.
C[C@@H]1CCCCO[C@@H](CN(C)S(=O)(=O)c2cn(C)cn2)[C@H](C)CN([C@H](C)CO)C(=O)c2cc(NC(=O)CCC(F)(F)F)ccc2O1 was read as Casp6 inh inactive.
Screening C[C@@H]1CN([C@@H](C)CO)C(=O)c2cc(NC(=O)Nc3ccc4c(c3)OCO4)ccc2O[C@@H](C)CCCCO[C@@H]1CN(C)C(=O)Nc1ccccc1 returned Casp6 inh inactive.
For COc1cc2c3nnc(-c4ccc(F)cc4)c-3cn(Cc3ccc(C)cc3)c2cc1OC the results were Casp6 inh inactive, T cell HTS inactive, Myeloid diff MLP active and Vif imaging inactive.
For CC(=O)NC1=NC(=O)/C(=C/c2cc(C)n(-c3ccc(NC(C)=O)cc3)c2C)S1 the results were Casp6 inh inactive, T cell HTS inactive, Myeloid diff MLP inactive and Vif imaging inactive.
For Cc1[nH]c2ccccc2c1/C=N/NC(=O)c1ccccc1 the results were Casp6 inh inactive, T cell HTS inactive, Myeloid diff MLP inactive and Vif imaging inactive.
Screening COc1cc(/C=C2/SC(=Nc3ccc(O)cc3)NC2=O)cc(OC)c1O returned Casp6 inh inactive, T cell HTS inactive, Myeloid diff MLP active and Vif imaging inactive.
C=CCNc1nc(Nc2cc(Cl)ccc2OC)nc(OC)n1 was read as Casp6 inh 39.4, T cell HTS inactive, Myeloid diff MLP inactive and Vif imaging inactive.
`Cc1nc(-n2nnc3cc(C)c(C)cc32)c2c3c(sc2n1)CCCC3` gave T cell HTS inactive, Myeloid diff MLP active and Vif imaging inactive.
CCCn1c(=O)c2sccc2n2c(CCCC(=O)NCc3cccnc3)nnc12 was read as Casp6 inh inactive, T cell HTS inactive, Myeloid diff MLP inactive and Vif imaging inactive.
